These results are taken from article PMC7080047 (Medicinal Chemistry Research, 2014).

The test system of assay [1] is immune-activated NO production by mouse peritoneal cells. In words: in vitro nitric oxide. It is filed as cell-based. The settings on record: for IC50: read-out: NO-inhibitory IC 50, LPS/IFN-γ stimulated mouse peritoneal cells, 24 h; for concentration at which NO-suppressive effects were already apparent: dose-response, Fig. 2. A digest of the protocol: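 Peritoneal lavage cells (8 mL saline) pooled from 4–10 female C57BL/6 mice, 8–10 weeks old, seeded at 2 × 10^6 cells/mL in RPMI-1640 with 10% FBS, 37 °C, 5% CO2. Test compound (DMSO stock diluted in medium; DMSO control) added for 24 h with IFN-γ 0.5 ng/mL plus E. coli LPS 0.1 ng/mL, duplicates. Supernatant nitrite measured by Griess reagent at A540 against a nitrite standard curve, expressed as % of control.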

For assay [2], the system named is viruses such as members of the Herpes, Picorna, and Pox groups. The settings on record: ref Marcialis et al., 1973, 1974, La Colla et al., 1975; cited from earlier work.
The test system of assay [3] is Feline herpes virus. Kind of assay: antiviral activity, Feline herpes virus in CRFK cells. It counts as cell-based. The settings on record: read-out: antiviral EC50.
The subject of assay [4] is vesicular stomatitis virus (VSV). In words: microbe, parasite or virus in culture. Particulars: HeLa, read-out: antiviral EC50. It counts as cell-based.
For assay [5], the system named is HSV-1. In words: antiviral activity, HSV-1 in HeLa cells. Particulars: Human alphaherpesvirus 1, HeLa, read-out: antiviral EC50. It counts as cell-based.
In assay [6] the test system is Parainfluenza 3-virus. Kind of assay: antiviral activity, Parainfluenza 3-virus in MDCK cells. It is filed as cell-based. The settings on record: read-out: antiviral EC50.
The test system of assay [7] is Punta Toro virus. Kind of assay: antiviral activity, Punta Toro virus in MDCK cells. The settings on record: read-out: antiviral EC50. It is filed as cell-based.
The test system of assay [8] is Reovirus-1. In words: antiviral activity, Reovirus-1 in MDCK cells. Particulars: read-out: antiviral EC50. It counts as cell-based.
Assay [9] deals with respiratory syncytial virus (RSV). Kind of assay: antiviral activity, respiratory syncytial virus in HeLa cells. It is filed as cell-based. Particulars: human respiratory syncytial virus, read-out: antiviral EC50.
The subject of assay [10] is HSV-2. In words: antiviral activity, HSV-2 in HeLa cells. It counts as cell-based. The settings on record: Human alphaherpesvirus 2, HeLa, read-out: antiviral EC50.
In assay [11] the test system is vaccinia virus. Kind of assay: antiviral activity, vaccinia virus in HeLa cells. The settings on record: Orthopoxvirus vaccinia, read-out: antiviral EC50. It counts as cell-based.
In assay [12] the test system is HIV-2. Kind of assay: antiviral activity, HIV-2 in CEM cells. It is filed as cell-based. Particulars: Human immunodeficiency virus 2, CCRF-CEM, read-out: antiviral EC50.
For assay [13], the system named is HIV-1. In words: antiviral activity, HIV-1 in CEM cells. It is filed as cell-based. Particulars: Human immunodeficiency virus 1, CCRF-CEM, read-out: antiviral EC50.
Assay [14] concerns NO production in chicken macrophages. Particulars: ref Sung et al., 1994; cited from earlier work.

As for “N-(3-aminomethyl)-benzylacetamide [1,400 W, reference compound]”, in assay [1], the IC50 came out at 3.87 µM.

As for `C#CCc1c(Cl)nc(N)nc1Cl` [Compound B6, 4,6-Dichloro-5-(prop-2-yn-1-yl)pyrimidin-2-amine], the “concentration at which NO-suppressive effects were already apparent” value in [1] is given as 2.5 µM.

`N=C(N)NN` [Aminoguanidine, aminoguanidine, reference compound]: the IC50 in assay [1] stood at 77.8 µM.

One may read the EC50 as the concentration that produces a half-maximal response. In the case of `Nc1nc(Cl)cc(Cl)n1` [Compound B1, 2-amino-4,6-dichloropyrimidine], the “concentration required for antiviral activities described in the literature” value in assay [2] was around 100 µg/mL. For the same compound, the EC50 in [3], in assay [4], in assay [5], in [6], in assay [7] and in [8] was above 100 µg/mL in each case. Moreover, the EC50 in assay [9], in assay [10], in assay [11], in assay [12] and in [13] was above 100 µg/mL in each case.

Regarding `Nc1nc(Cl)c(F)c(Cl)n1` [Compound B12, 5-fluoro-2-amino-4,6-dichloropyrimidine], in [1], the “concentration at which NO-suppressive effects were already apparent” value came to 2.5 µM. In assay [1] (mouse peritoneal cells), the “effect on immune-activated NO production (in words)” value is on record as “nearly completely suppressed the production of NO”.

As to `Nc1cc(O)nc(N)n1` [2,4-diamino-6-hydroxypyrimidine], the “effect on NO production (in words)” value in assay [14] is “suppresses NO production”.
